The results in this text go back to ChEMBL document CHEMBL1137092, “Synthesis and evaluation of two 18F-labeled 6-iodo-2-(4'-N,N-dimethylamino)phenylimidazo[1,2-a]pyridine derivatives as prospective radioligands for beta-amyloid in Alzheimer's disease” (J Med Chem, 2004).

The nature of data set [1]: Compound was evaluated for distribution coefficient (logD) measured at pH7.4. The data set is classed as physicochemical. The settings on record: octanol/water, pH 7.4. Put shortly:
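Shake-flask partition: ligand (3–5 mg) in 0.1 M sodium phosphate pH 7.4 (6.0 mL) with n-octanol (1.0 mL). Vortexed 1 min, shaken 1 min, filtered, left 10 min at RT, centrifuged 5000g for 10 min. Value is the ratio of organic-phase to aqueous-phase concentration.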

For data set [2], the system named is Mus musculus. Put plainly: Maximum activity (i.v.) after in mice, expressed as [(ID%-kg)/g] (Radiolabeled compound). The data set is classed as ADME, organism-based. The note with it: in vivo, iv. In a few lines:
(§1)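 Male ICR mice (2–3 months, 20–30 g) under 1% isoflurane, body temperature held at 36–37 °C. No-carrier-added 18F ligand (400–450 μCi) in 0.9% saline with 0.1% Tween given via tail-vein catheter. Dynamic small-animal PET for 1–2 h. Brain and skull time-activity curves were averaged over four mice and fitted to a double-exponential model; bone uptake was fitted linearly or exponentially.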

The species entered for data set [3] is Mus musculus. As to the kind of experiment: Time at maximum activity in mice (Radiolabeled compound). The data set is classed as ADME, organism-based. The note with it: in vivo. Put shortly: as §1
The subject of data set [4] is Mus musculus. As to the kind of experiment: Compound was evaluated for rate of bone uptake after administration of radiolabeled in mice (Radiolabeled compound). In kind it is ADME, organism-based, Bone element. The note with it: in vivo. Put shortly: as §1
The species named for data set [5] is Mus musculus. Put plainly: Residual activity in mice at 120 minutes, expressed as [(ID%-kg)/g] (Radiolabeled compound). The data set is classed as ADME, organism-based. The note with it: in vivo, 2 h. In a few lines: as §1
Data set [6] is filed under the species Mus musculus. As to the kind of experiment: Compound was evaluated for washout rate in mice after radiolabeled ligand injected. The data set is classed as ADME, organism-based. The settings on record: in vivo. In a few lines: as §1
Data set [7] is described as follows: Compound (i.v.) was evaluated for uptake rate constants in striatum of rhesus monkeys (Radiolabeled compound). In kind it is ADME, tissue-based. The settings on record: cercopithecidae, iv. Put shortly: (§2)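 Rhesus monkey with urinary catheter; ECG, temperature, heart and respiration rates monitored. A 32 min 68Ge transmission scan was taken for attenuation correction. 18F ligand (2.9 mCi) given iv. Dynamic 3D head PET ran 120 min (33 frames, 30 s–5 min). Regional uptake and elimination rate constants were fitted from time-activity curves.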

In data set [8] the test system is Mus musculus. Put plainly: Compound was evaluated for uptake rate constants in vivo in whole blood of normal mice (Radiolabeled compound). The data set is classed as ADME, organism-based. In a few lines:
(§3)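 Normal mice given 18F ligand iv during PET. Serial blood samples (10–35 μL) were taken and analysed by reverse-phase HPLC for parent, lipophilic and polar radioactive components. Parent, lipophilic and total curves were fitted to single-exponential decay; the polar metabolite curve was fitted double-exponentially to give rate constants.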

Data set [9] in a line: Compound (i.v.) was evaluated for elimination rate constants in cerebellum of rhesus monkeys (Radiolabeled compound). The data set is classed as ADME, tissue-based. The settings on record: cercopithecidae, iv. In a few lines:
as §2

Data set [10] has as its system Mus musculus. Put plainly: Compound was evaluated for uptake rate constants in vivo in whole blood of normal mice; NA = not active (Radiolabeled compound). The data set is classed as ADME, organism-based. In a few lines:
as §3

Data set [11] can be described thus: Compound (i.v.) was evaluated for elimination rate constants in jaw bone of rhesus monkeys; NA = not active (Radiolabeled compound). The settings on record: cercopithecidae, iv. In kind it is ADME, tissue-based, Bone element. Put shortly:
as §2

The nature of data set [12]: Compound (i.v.) was evaluated for elimination rate constants in frontal cortex of rhesus monkey (Radiolabeled compound). In kind it is ADME, tissue-based. The note with it: cercopithecidae, iv, read-out: Activity (converted). Put shortly: as §2
In data set [13] the test system is Mus musculus. As to the kind of experiment: Compound (i.v.) was tested for maximum activity in mice (Radiolabeled compound). The data set is classed as ADME, organism-based. The settings on record: in vivo, iv. In a few lines:
as §1

Data set [14] in a line: Compound (i.v.) was evaluated for uptake rate constants in frontal cortex of rhesus monkey (Radiolabeled compound). The data set is classed as ADME, tissue-based. The note with it: cercopithecidae, iv. Put shortly: as §2
Data set [15] in a line: Compound (i.v.) was evaluated for uptake rate constants in jaw bone of rhesus monkey (Radiolabeled compound). The data set is classed as ADME, tissue-based, Bone element. The note with it: cercopithecidae, iv. Put shortly: as §2
Data set [16] can be described thus: Compound (i.v.) was evaluated for uptake rate constants in brainstem of rhesus monkeys (Radiolabeled compound). The data set is classed as ADME, tissue-based, Brain. The settings on record: cercopithecidae, iv. Put shortly:
as §2

Data set [17] can be described thus: Compound (i.v.) was evaluated for elimination rate constants in striatum of rhesus monkey (Radiolabeled compound). The data set is classed as ADME, tissue-based. The settings on record: cercopithecidae, iv. Put shortly:
as §2

The species entered for data set [18] is Mus musculus. As to the kind of experiment: Compound was evaluated for washout rate in mice (Radiolabeled compound). In kind it is ADME, organism-based. The note with it: in vivo. Put shortly: as §1
For data set [19], the species on record is Mus musculus. Put plainly: Compound was evaluated for rate of bone uptake in mice (Radiolabeled compound). In kind it is ADME, organism-based, Bone element. The settings on record: in vivo. Put shortly: as §1
The test system of data set [20] is Mus musculus. Put plainly: Compound was evaluated for elimination rate constants in vivo in whole blood of normal mice (Radiolabeled compound). The data set is classed as ADME, organism-based. Put shortly: as §3
Data set [21] can be described thus: Compound (i.v.) was evaluated for elimination rate constants in brainstem of rhesus monkeys (Radiolabeled compound). The settings on record: cercopithecidae, iv, read-out: Activity (converted). The data set is classed as ADME, tissue-based, Brain. In a few lines:
as §2

Data set [22] is described as follows: Compound (i.v.) was evaluated for uptake rate constants in cerebellum of rhesus monkeys (Radiolabeled compound). In kind it is ADME, tissue-based. The settings on record: cercopithecidae, iv. In a few lines: as §2
Data set [23] is filed under the species Mus musculus. As to the kind of experiment: Maximum activity in mice, expressed as [(ID%-kg)/g] (Radiolabeled compound). The data set is classed as ADME, organism-based. The settings on record: in vivo. Put shortly:
as §1

For data set [24], the species on record is Mus musculus. As to the kind of experiment: Compound was evaluated for rate of bone uptake in mice; NA - not active (Radiolabeled compound). In kind it is ADME, organism-based, Bone element. The note with it: in vivo.

“And” between values parts separate entries of the source, which are not always exact repeats. Identical values can stand only once.

`CN(CCCF)c1ccc(-c2cn3cc(I)ccc3n2)cc1` yielded a logD in [1] of 4.6. Also, the Activity in the data set with Mus musculus [2] came to 0.157; in the data set filed under Mus musculus [3], 1.83 min; in the data set on Mus musculus [4] it was 0.00728 min⁻¹; in the data set filed under Mus musculus [5], 0.0479; in the data set filed under Mus musculus [6], 0.127 min⁻¹.

`CN(CCF)c1ccc(-c2cn3cc(I)ccc3n2)cc1` registered a logD in [1] of 4.41. In addition, the Activity was 0.972 min⁻¹ in data set [7]; 0.161 in the data set with Mus musculus [2]; 0.576 min⁻¹ in the data set with Mus musculus [8]; 0.0854 min⁻¹ in data set [9]; “Not Active” in the data set with Mus musculus [10]; “Not Active” in data set [11]. The Activity with Mus musculus [13] is 0.5 min; in data set [14], 0.859 min⁻¹; in data set [15] it was 0.373 min⁻¹; in [16], 1 min⁻¹; in data set [17], 0.0859 min⁻¹; in the data set filed under Mus musculus [18] it was 0.334 min⁻¹. The Activity in the data set listed under Mus musculus [19] was 0.0016 min⁻¹; in the data set listed under Mus musculus [5], 0.111; in the data set on Mus musculus [20], 1.14 min⁻¹ and 0.722 min⁻¹ and 0.801 min⁻¹; in data set [22], 1.09 min⁻¹. Further, the results for the k el in [12] and in [21] were 0.00101 s⁻¹ and 0.000813 s⁻¹, respectively.

For the molecule `CN(C)c1ccc(-c2cn3cc([125I])ccc3n2)cc1`, in [1], the logD stood at 3.58. Also, the Activity in the data set listed under Mus musculus [3] was 2 min; in the data set listed under Mus musculus [23], 0.216; in the data set listed under Mus musculus [18], 0.122 min⁻¹; in the data set listed under Mus musculus [24], “Not Active”; in the data set filed under Mus musculus [5], 0.0108.

For orientation: logD means the decadic logarithm of the distribution of all forms, ionised or not, between an organic phase and buffer at a given pH.
